# Experiments:
# Rattus norvegicus [1] = organism: Rattus norvegicus; assay: Increase in diastolic blood pressure at 3 Htz electrical stimulation in the pithed rats; assay type: functional, Artery
# How it was run: (§1)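 Male rats (200-300 g) were given drug or isotonic saline ip, in groups of five, 2 h before pithing (one reference agent 1 h before). Doses were 50 or 25 mg/kg, or 5 mg/kg for the reference agent. Rats were put under halothane, tracheally cannulated, pithed through the left orbit and ventilated with room air at 50 strokes/min. After iv tubocurarine (1 mg/kg), the whole sympathetic outflow was stimulated at 1, 3 or 6 Hz (0.5 ms, 20 V, 15 s). The rise in diastolic pressure was recorded in mmHg.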
# Rattus norvegicus [2] = assay: Summation of percentage reductions, compared to pretreatment controls, in MABP of DOCA hypertensive rats at 1,2,3,5,8 hr after the 50 mg/kg oral dose.; assay type: functional
# How it was run: (§2)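 DOCA hypertensive rats (n = 5) were dosed orally. MABP (diastolic + one-third pulse pressure) was read before dosing and at 1, 2, 3, 5 and 8 h. The value is the sum of the % reductions from pretreatment control over these five time points.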
# Rattus norvegicus [3] = assay: Increase in diastolic blood pressure at 0.1 ug/kg intravenous dosing of noradrenaline in pithed rats; assay type: functional, Artery
# How it was run: (§3)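 The pithed-rat preparation was used: male rats (200-300 g) got drug or isotonic saline ip in groups of five, 2 h beforehand (one reference agent 1 h). Doses were 50, 25 or 5 mg/kg. Rats were under halothane, cannulated, pithed and ventilated with room air. Noradrenaline (0.1-1.0 µg/kg) or angiotensin (0.03-0.3 µg/kg) was injected iv, and the increase in diastolic pressure was recorded in mmHg.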
# Rattus norvegicus [4] = assay: Increase in diastolic blood pressure at 0.1 ug/kg intravenous dosing of angiotensin in pithed rats; assay type: functional, Artery; how it was run: as §3
# Rattus norvegicus [5] = assay: Maximum percentage reduction in mean arterial blood pressure in metacorticoid (DOCA) hypertensive rats at a standard oral dose of 50 mg/kg; assay type: functional
# How it was run: (§4)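 Rats were DOCA hypertensive. For oral dosing, food was withdrawn 18 h before; rats dosed ip were not starved. The vehicle was isotonic saline. Pressure was recorded by transducer under minimal restraint: twice before dosing, then at 1, 2, 3, 5 and 22 h. MABP was taken as diastolic + one-third pulse pressure. The value is the maximum % fall from the mean of the two pretreatment readings, n = 3-5.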
# Rattus norvegicus [6] = assay: Increase in diastolic blood pressure at 0.03 ug/kg intravenous dosing of angiotensin in pithed rats; assay type: functional, Artery; how it was run: as §3
# Rattus norvegicus [7] = organism: Rattus norvegicus; assay: Increase in diastolic blood pressure at 6 Htz electrical stimulation in the pithed rats; assay type: functional, Artery; how it was run: as §1
# Rattus norvegicus [8] = assay: Increase in diastolic blood pressure at 0.3 ug/kg intravenous dosing of noradrenaline in pithed rats; assay type: functional, Artery; how it was run: as §3
# Rattus norvegicus [9] = assay: Increase in diastolic blood pressure at 1.0 ug/kg intravenous dosing of noradrenaline in pithed rats; assay type: functional, Artery; how it was run: as §3
# Rattus norvegicus [10] = assay: Maximum percentage reduction in mean arterial blood pressure in metacorticoid (DOCA) hypertensive rats at a standard oral dose of 100 mg/kg; assay type: functional; how it was run: as §4
# Rattus norvegicus [11] = assay: Summation of percentage reductions, compared to pretreatment controls, in MABP of DOCA hypertensive rats at 1,2,3,5,8 hr after the 100 mg/kg oral dose.; assay type: functional; how it was run: as §2
# Rattus norvegicus [12] = assay: Increase in diastolic blood pressure at 0.3 ug/kg intravenous dosing of angiotensin in pithed rats; assay type: functional, Artery; how it was run: as §3
# Rattus norvegicus [13] = organism: Rattus norvegicus; assay: Increase in diastolic blood pressure at 1 Htz electrical stimulation in the pithed rats; assay type: functional, Artery; how it was run: as §1
# Rattus norvegicus [14] = assay: Increase in diastolic blood pressure for 0.1 ug/kg intravenous dosing of noradrenaline in pithed rats; assay type: functional, Artery; how it was run: as §3
# Rattus norvegicus [15] = organism: Rattus norvegicus; assay: Increase in diastolic blood pressure for 3 Htz electrical stimulation in the pithed rats; assay type: functional, Artery; how it was run: as §1
# Rattus norvegicus [16] = assay: Increase in diastolic blood pressure for 0.3 ug/kg intravenous dosing of angiotensin in pithed rats; assay type: functional, Artery; how it was run: as §3
# Rattus norvegicus [17] = organism: Rattus norvegicus; assay: Increase in diastolic blood pressure for 6 Htz electrical stimulation in the pithed rats; assay type: functional, Artery; how it was run: as §1
# Rattus norvegicus [18] = assay: Increase in diastolic blood pressure for 0.3 ug/kg intravenous dosing of noradrenaline in pithed rats; assay type: functional, Artery; how it was run: as §3
# Rattus norvegicus [19] = assay: Increase in diastolic blood pressure for 0.03 ug/kg intravenous dosing of angiotensin in pithed rats; assay type: functional, Artery; how it was run: as §3
# Rattus norvegicus [20] = assay: Maximum percentage reduction in mean blood pressure in metacorticoid (DOCA) hypertensive rats at a standard oral dose of 50 mg/kg; assay type: functional; how it was run: as §4
# Rattus norvegicus [21] = assay: Increase in diastolic blood pressure for 0.1 ug/kg intravenous dosing of angiotensin in pithed rats; assay type: functional, Artery; how it was run: as §3
# Rattus norvegicus [22] = organism: Rattus norvegicus; assay: Increase in diastolic blood pressure for 1 Htz electrical stimulation in the pithed rats; assay type: functional, Artery; how it was run: as §1
# Rattus norvegicus [23] = assay: Increase in diastolic blood pressure for 1.0 ug/kg intravenous dosing of noradrenaline in pithed rats; assay type: functional, Artery; how it was run: as §3
# Rattus norvegicus [24] = assay: Maximum percentage reduction in mean blood pressure in metacorticoid (DOCA) hypertensive rats at a standard oral dose of 100 mg/kg; assay type: functional; how it was run: as §4
# Rattus norvegicus [25] = assay: Increase in diastolic blood pressure at r 0.3 ug/kg intravenous dosing of noradrenaline in pithed rats; assay type: functional, Artery; how it was run: as §3
# Rattus norvegicus [26] = assay: Maximum percentage reduction in mean blood pressure in metacorticoid (DOCA) hypertensive rats at a standard intraperitoneal dose of 100 mg/kg; assay type: functional; how it was run: as §4
# Rattus norvegicus [27] = assay: Maximum percentage reduction in mean blood pressure in metacorticoid (DOCA) hypertensive rats at a standard oral dose of 10 mg/kg; assay type: functional; how it was run: as §4
# Rattus norvegicus [28] = assay: Maximum percentage reduction in mean blood pressure and heart rate in metacorticoid (DOCA) hypertensive rats at a standard intraperitoneal dose of 100 mg/kg; assay type: functional
smiles,measurement,setting,value
Cc1ccccc1-c1nnc(N=C(N)N)s1.Cl,Increase in blood pressure,Rattus norvegicus [1],29 mmHg
same,Summation MABP,Rattus norvegicus [2],115
same,Increase in blood pressure,Rattus norvegicus [3],12 mmHg
same,Increase in blood pressure,Rattus norvegicus [4],9 mmHg
same,Reduction,Rattus norvegicus [5],36%
same,Increase in blood pressure,Rattus norvegicus [6],2 mmHg
same,Increase in blood pressure,Rattus norvegicus [7],35 mmHg
same,Increase in blood pressure,Rattus norvegicus [8],23 mmHg
same,Increase in blood pressure,Rattus norvegicus [9],39 mmHg
same,Reduction,Rattus norvegicus [10],41%
same,Summation MABP,Rattus norvegicus [11],167
same,Increase in blood pressure,Rattus norvegicus [12],22 mmHg
same,Increase in blood pressure,Rattus norvegicus [13],13 mmHg
COCC/N=C(/N)Nc1nnc(-c2ccccc2C)s1.Cl,Increase in blood pressure,Rattus norvegicus [14],13 mmHg
same,Summation MABP,Rattus norvegicus [2],113
same,Increase in blood pressure,Rattus norvegicus [15],52 mmHg
same,Increase in blood pressure,Rattus norvegicus [16],44 mmHg
same,Increase in blood pressure,Rattus norvegicus [17],65 mmHg
same,Increase in blood pressure,Rattus norvegicus [18],25 mmHg
same,Increase in blood pressure,Rattus norvegicus [19],14 mmHg
same,Reduction,Rattus norvegicus [20],29%
same,Summation MABP,Rattus norvegicus [11],157
same,Increase in blood pressure,Rattus norvegicus [21],28 mmHg
same,Increase in blood pressure,Rattus norvegicus [22],30 mmHg
same,Increase in blood pressure,Rattus norvegicus [23],45 mmHg
same,Reduction,Rattus norvegicus [24],37%
Cc1ccccc1-c1nnc(NC2=NCCN2)s1.Cl,Increase in blood pressure,Rattus norvegicus [1],34 mmHg
same,Increase in blood pressure,Rattus norvegicus [25],21 mmHg
same,Summation MABP,Rattus norvegicus [2],117
same,Increase in blood pressure,Rattus norvegicus [3],10 mmHg
same,Increase in blood pressure,Rattus norvegicus [4],27 mmHg
same,Reduction,Rattus norvegicus [5],28%
same,Increase in blood pressure,Rattus norvegicus [6],15 mmHg
same,Increase in blood pressure,Rattus norvegicus [7],45 mmHg
same,Increase in blood pressure,Rattus norvegicus [9],44 mmHg
same,Reduction,Rattus norvegicus [10],43%
same,Summation MABP,Rattus norvegicus [11],194
same,Increase in blood pressure,Rattus norvegicus [12],43 mmHg
same,Increase in blood pressure,Rattus norvegicus [13],17 mmHg
Cl.N=C(N)Nc1nnc(-c2ccc(Cl)cc2)s1,Reduction,Rattus norvegicus [26],18%
Nc1cc(N2CCCCC2)nc(N)[n+]1[O-] [MINOXIDIL],Reduction,Rattus norvegicus [27],42%
COc1ccc(-c2nnc(N=C(N)N)s2)cc1.Cl,Reduction,Rattus norvegicus [28],28%
CCCC/N=C(/N)Nc1nnc(-c2ccccc2C)s1.Cl,Increase in blood pressure,Rattus norvegicus [1],20 mmHg
same,Summation MABP,Rattus norvegicus [2],126
same,Increase in blood pressure,Rattus norvegicus [4],23 mmHg
same,Reduction,Rattus norvegicus [5],31%
same,Increase in blood pressure,Rattus norvegicus [8],42 mmHg
same,Reduction,Rattus norvegicus [10],39%
same,Summation MABP,Rattus norvegicus [11],159
N=C(N)Nc1nnc(-c2c(Cl)cccc2Cl)s1,Reduction,Rattus norvegicus [28],34%

# — ChEMBL document CHEMBL1124108, “Antihypertensive thiadiazoles. 2. Vasodilator activity of some 2-aryl-5-guanidino-1,3,4-thiadiazoles” (1988)
